What was measured:
CCRF-CEM = assay: Compound was tested for cytotoxicity against CCRF-CEM cell lines; format: functional, cell-based; conditions: Homo sapiens
Procedure, shortened: (§1)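 Cell-proliferation assay run against each named cell line. The value is the concentration that holds proliferation at 50% of untreated controls.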

HEp-2 = assay: Compound was tested for cytotoxicity against HEp-2 cell lines; format: functional, cell-based; conditions: Homo sapiens; procedure, shortened: as §1
L1210 = assay: Compound was tested for cytotoxicity against L1210 cell lines; format: functional, cell-based; conditions: Mus musculus; procedure, shortened: as §1
Mus musculus [1] = assay: Tumor-free survivors of P388 leukemia infected mice was measured after ip administration of 25 mg/kg in 6 mice; format: functional; conditions: route intraperitoneal
Procedure, shortened: (§2)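 CD2F1 mice received 10⁶ P388 leukemia cells ip on day 0 and were then dosed ip in mg/kg per dose, at or below the LD10. Tumor-free survivors were scored among the treated group.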

Mus musculus [2] = assay: Log chance in viable tumor cells population was measured after intraperitoneal administration of 100 mg/kg; format: functional
Procedure, shortened: (§3)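 CD2F1 mice were implanted ip with 10⁶ P388 leukemia cells on day 0, then treated ip. Doses are mg/kg per dose, kept at or below LD₁₀. Read-out is the log change in viable tumor cells from start to end of therapy, based on the median day of death among the animals that died.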

Mus musculus [3] = assay: Log chance in viable tumor cells population was measured after intraperitoneal administration of 25 mg/kg; format: functional; procedure, shortened: as §3
Mus musculus [4] = assay: In Vivo increase in life span of dying mice implanted ip with 10E6 P388 leukemia, after ip administration of 25 mg/kg; format: functional; conditions: route intraperitoneal
Procedure, shortened: (§4)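 CD2F1 mice implanted ip with 10⁶ P388 leukemia cells on day 0. Treatment ip, doses given as mg/kg per dose and kept at or below the LD10. Read-out is increase in life span against untreated controls.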

Mus musculus [5] = assay: In Vivo increase in life span of dying mice implanted ip with 10E6 P388 leukemia, after ip administration of 100 mg/kg; format: functional; conditions: route intraperitoneal; procedure, shortened: as §4
Mus musculus [6] = assay: Tumor-free survivors of P388 leukemia infected mice was measured after ip administration of 100 mg/kg in 3 mice; format: functional; conditions: route intraperitoneal; procedure, shortened: as §2
K562 = assay: Compound was tested for cytotoxicity against K562 cell lines; format: functional, cell-based; conditions: Homo sapiens; procedure, shortened: as §1
Mus musculus [7] = assay: In Vivo increase in life span of dying mice implanted ip with 10E6 P388 leukemia, after ip administration of 30 mg/kg; format: functional; conditions: route intraperitoneal; procedure, shortened: as §4
Mus musculus [8] = assay: In Vivo increase in life span of dying mice implanted ip with 10E6 P388 leukemia, after ip administration of 200 mg/kg; format: functional; conditions: route intraperitoneal; procedure, shortened: as §4
Mus musculus [9] = assay: Tumor-free survivors of P388 leukemia infected mice was measured after ip administration of 200 mg/kg in 6 mice; format: functional; conditions: route intraperitoneal; procedure, shortened: as §2
Mus musculus [10] = assay: Log change in viable tumor cells population was measured at end of therapy when compared to start of therapy at dose 200 mg/kg; format: functional; procedure, shortened: as §3
Mus musculus [11] = assay: Log change in viable tumor cells population was measured at end of therapy when compared to start of therapy at dose 30 mg/kg; format: functional; procedure, shortened: as §3
Mus musculus [12] = assay: Tumor-free survivors of P388 leukemia infected mice was measured after ip administration of 30 mg/kg in 6 mice; format: functional; conditions: route intraperitoneal; procedure, shortened: as §2
Mus musculus [13] = assay: Log change in viable tumor cells population was measured at end of therapy when compared to start of therapy at dose 50 mg/kg; format: functional; procedure, shortened: as §3
Mus musculus [14] = assay: In Vivo increase in life span of dying mice implanted ip with 10E6 P388 leukemia, after ip administration of 50 mg/kg; format: functional; conditions: route intraperitoneal; procedure, shortened: as §4
Mus musculus [15] = assay: Tumor-free survivors of P388 leukemia infected mice was measured after ip administration of 50 mg/kg in 6 mice; format: functional; conditions: route intraperitoneal; procedure, shortened: as §2
Mus musculus [16] = assay: Tumor-free survivors of P388 leukemia infected mice was measured after ip administration of 20 mg/kg in 6 mice; format: functional; conditions: route intraperitoneal; procedure, shortened: as §2
Mus musculus [17] = assay: Tumor-free survivors of P388 leukemia infected mice was measured after ip administration of 200 mg/kg in 3 mice; format: functional; conditions: route intraperitoneal; procedure, shortened: as §2
Mus musculus [18] = assay: Log chance in viable tumor cells population was measured after intraperitoneal administration of 20 mg/kg; format: functional; procedure, shortened: as §3
Mus musculus [19] = assay: Tumor-free survivors of P388 leukemia infected mice was measured after ip administration of 25 mg/kg in 5 mice; format: functional; conditions: route intraperitoneal; procedure, shortened: as §2
Mus musculus [20] = assay: In Vivo increase in life span of dying mice implanted ip with 10E6 P388 leukemia, after ip administration of 20 mg/kg; format: functional; conditions: route intraperitoneal; procedure, shortened: as §4
Mus musculus [21] = assay: Log chance in viable tumor cells population was measured after intraperitoneal administration of 200 mg/kg; format: functional; procedure, shortened: as §3
Mus musculus [22] = assay: Tumor-free survivors of P388 leukemia infected mice was measured after ip administration of 100 mg/kg in 5 mice; format: functional; conditions: route intraperitoneal; procedure, shortened: as §2

**Q.** `Nc1nc(F)nc2c1ncn2[C@H]1C[C@H](O)[C@@H](CO)O1` was tested. Which IC50 (CCRF-CEM) did it give?
**A.** 200 nM

**Q.** What about the IC50 (HEp-2) of the same molecule?
**A.** 200 nM

**Q.** What about the IC50 (L1210) of the same molecule?
**A.** 900 nM

**Q.** `Nc1nc(F)nc2c1ncn2[C@@H]1O[C@H](CO)[C@@H](O)[C@@H]1F` was tested. Which IC50 (CCRF-CEM) did it give?
**A.** 140 nM

**Q.** What about the Tumor free survivors (Mus musculus [1]) of the same molecule?
**A.** 0

**Q.** And the Log change (Mus musculus [2])?
**A.** -1.8

**Q.** What about the Log change (Mus musculus [3]) of the same molecule?
**A.** -0.1

**Q.** What about the ILS at 25 mg/kg (Mus musculus [4]) of the same molecule?
**A.** 81%

**Q.** What about the IC50 (HEp-2) of the same molecule?
**A.** 340 nM

**Q.** And the ILS at 100 mg/kg (Mus musculus [5])?
**A.** 63%

**Q.** What about the IC50 (L1210) of the same molecule?
**A.** 380 nM

**Q.** And the Tumor free survivors (Mus musculus [6])?
**A.** 0

**Q.** What about the IC50 (K562) of the same molecule?
**A.** 300 nM

**Q.** How did the IC50 (CCRF-CEM) turn out when `Nc1nc(Cl)nc2c1ncn2[C@@H]1O[C@H](CO)[C@@H](O)[C@H]1O` was run?
**A.** 10000 nM

**Q.** And the IC50 (HEp-2)?
**A.** 3000 nM

**Q.** What about the IC50 (L1210) of the same molecule?
**A.** < 3000 nM

**Q.** `Nc1nc(Br)nc2c1ncn2[C@@H]1O[C@H](CO)[C@@H](O)[C@H]1F` was tested. Which ILS at 30 mg/kg (Mus musculus [7]) did it give?
**A.** 100%

**Q.** What about the ILS at 200 mg/kg (Mus musculus [8]) of the same molecule?
**A.** 33%

**Q.** And the IC50 (CCRF-CEM)?
**A.** 20 nM

**Q.** What about the Tumor free survivors (Mus musculus [9]) of the same molecule?
**A.** 0

**Q.** And the Log change (Mus musculus [10])?
**A.** 0.1

**Q.** And the Log change (Mus musculus [11])?
**A.** -1

**Q.** What about the Tumor free survivors (Mus musculus [12]) of the same molecule?
**A.** 0

**Q.** What about the IC50 (HEp-2) of the same molecule?
**A.** 220 nM

**Q.** What about the IC50 (L1210) of the same molecule?
**A.** 260 nM

**Q.** What about the Log change (Mus musculus [13]) of the same molecule?
**A.** 1.6

**Q.** What about the ILS at 50 mg/kg (Mus musculus [14]) of the same molecule?
**A.** 41%

**Q.** And the Tumor free survivors (Mus musculus [15])?
**A.** 0

**Q.** What about the IC50 (K562) of the same molecule?
**A.** 50 nM

**Q.** Which results are given for `Nc1nc(Br)nc2c1ncn2[C@H]1C[C@H](O)[C@@H](CO)O1`?
**A.** IC50 (CCRF-CEM): 20 nM; IC50 (HEp-2): 20 nM; IC50 (L1210): 900 nM

**Q.** How did the IC50 (HEp-2) turn out when `Nc1nc(Br)nc2c1ncn2C1O[C@H](CO)[C@@H](O)[C@H]1O` (some centres not stated) was run?
**A.** 4000 nM

**Q.** What about the IC50 (L1210) of the same molecule?
**A.** 3000 nM

**Q.** Which IC50 (CCRF-CEM) does the source give for `Nc1nc(Cl)nc2c1ncn2[C@H]1C[C@H](O)[C@@H](CO)O1` [CLADRIBINE] here?
**A.** 3 nM

**Q.** What about the IC50 (HEp-2) of the same molecule?
**A.** 30 nM

**Q.** What about the IC50 (L1210) of the same molecule?
**A.** 70 nM

**Q.** Which Tumor free survivors (Mus musculus [16]) does the source give for `Nc1nc(Cl)nc2c1ncn2[C@@H]1O[C@H](CO)[C@@H](O)[C@@H]1F` [CLOFARABINE] here?
**A.** 1

**Q.** What about the ILS at 200 mg/kg (Mus musculus [8]) of the same molecule?
**A.** 59%

**Q.** And the IC50 (CCRF-CEM)?
**A.** 50 nM

**Q.** What about the Tumor free survivors (Mus musculus [17]) of the same molecule?
**A.** 0

**Q.** And the Log change (Mus musculus [2])?
**A.** -0.3

**Q.** What about the Log change (Mus musculus [18]) of the same molecule?
**A.** -6.6

**Q.** And the Tumor free survivors (Mus musculus [19])?
**A.** 0

**Q.** What about the Log change (Mus musculus [3]) of the same molecule?
**A.** -2.8

**Q.** What about the ILS at 20 mg/kg (Mus musculus [20]) of the same molecule?
**A.** 220%

**Q.** And the ILS at 25 mg/kg (Mus musculus [4])?
**A.** 118%

**Q.** And the Log change (Mus musculus [21])?
**A.** -1.6

**Q.** What about the IC50 (HEp-2) of the same molecule?
**A.** 12 nM

**Q.** What about the Tumor free survivors (Mus musculus [22]) of the same molecule?
**A.** 0

**Q.** What about the ILS at 100 mg/kg (Mus musculus [5]) of the same molecule?
**A.** 38%

**Q.** What about the IC50 (L1210) of the same molecule?
**A.** 230 nM

**Q.** And the IC50 (K562)?
**A.** 3 nM

**Q.** With `Nc1nc(F)nc2c1ncn2[C@@H]1O[C@H](CO)[C@@H](O)[C@@H]1O` [FLUDARABINE] as the molecule, how does the IC50 (CCRF-CEM) read?
**A.** 400 nM

**Q.** What about the IC50 (HEp-2) of the same molecule?
**A.** 9000 nM

**Q.** And the IC50 (L1210)?
**A.** 3000 nM

**Q.** What about the IC50 (K562) of the same molecule?
**A.** 150 nM
